Laboratory results taken from ChEMBL document CHEMBL4354867, “Validation and Characterization of Five Distinct Novel Inhibitors of Human Cytomegalovirus” (J Med Chem, 2020).
pEC50: −log10 of the molar value. Activity calls are given as the source filed them. No cut-off for these calls is given here.

Tests used:
[1] = tested on: Human betaherpesvirus 5; assay: Antiviral activity against HCMV Towne infected in human HFF cells assessed as reduction in plaque formation treated with compound following viral infection and incubated for 8 to 10 days by crystal violet staining based assay; type: functional, organism-based; conditions: Human betaherpesvirus 5, strain Towne
[2] = tested on: Human gammaherpesvirus 4; assay: Antiviral activity against EBV infected in human AKATA cells assessed as reduction in IgG-induced lytic virus replication measured at 48 hrs post-lytic induction by qRT-PCR analysis; type: functional, organism-based; conditions: human gammaherpesvirus 4, 48 h; read-out: EC50
[3] = Antiviral activity against Mouse Cytomegalovirus Smith (ATCC VR-1399) infected in mouse MEF cells assessed as reduction in plaque formation measured after 3 days by crystal violet staining based assay; type: functional, cell-based, Murine cytomegalovirus (strain Smith); conditions: mef
Outline: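 Plaque reduction with MCMV Smith in mouse embryonic fibroblasts, with compound in a carboxymethylcellulose overlay. Assay ended at 3 days and plaques counted after crystal violet staining.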

[4] = tested on: Human betaherpesvirus 5; assay: Antiviral activity against GCV-resistant HCMV Towne infected in human HFF cells assessed as reduction in plaque formation at 0.1 to 10 uM treated with compound for 24 hrs followed by viral infection at MOI of […] and measured after 10 days by crystal violet staining based assay; type: functional, organism-based; conditions: strain Towne
Outline: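 Overlay of DMEM with 0.5% carboxymethylcellulose and 4% FBS, 37 °C. After 10 days plaques stained with crystal violet and counted. Data are mean ± SD of triplicates from a representative experiment.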

[5] = tested on: Human betaherpesvirus 5; assay: Inhibition of viral protein expression in HCMV Towne infected in human HFF cells assessed as reduction in UL44 expression at 3 uM treated with compound for 24 hrs followed by viral infection at MOI of 1 PFU/cell measured at 72 hrs post infection by Western blot analysis; type: functional, organism-based; conditions: strain Towne
Outline: (§1)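 HFFs pretreated with compound, then infected with HCMV Towne at MOI 1, 0.1 or 0.01. Viral proteins in cell lysates detected at 72 hpi by SDS-PAGE (8–10%), PVDF transfer and chemiluminescent immunoblot. Images from a representative experiment.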

[6] = tested on: Human betaherpesvirus 5; assay: Inhibition of viral protein expression in HCMV Towne infected in human HFF cells assessed as reduction in IE2 expression at 3 uM treated with compound following viral infection at MOI of 1 PFU/cell measured at 72 hrs post infection by Western blot analysis; type: functional, organism-based; conditions: strain Towne
Outline: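 HFFs infected with HCMV Towne (MOI 1), then treated with compound. Lysates taken at 72 hpi, equal protein loaded on 8–10% Tris-glycine SDS-PAGE and transferred to PVDF. Primary antibodies overnight at 4 °C, HRP secondary, chemiluminescent detection; β-actin as loading control.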

[7] = tested on: Human betaherpesvirus 5; assay: Inhibition of viral protein expression in HCMV Towne infected in human HFF cells assessed as reduction in pp65 expression at 3 uM treated with compound for 24 hrs followed by viral infection at MOI of 0.01 PFU/cell measured at 72 hrs post infection by Western blot analysis; type: functional, organism-based; conditions: strain Towne; outline: as §1
[8] = tested on: Human betaherpesvirus 5; assay: Inhibition of viral protein expression in HCMV Towne infected in human HFF cells assessed as reduction in UL44 expression at 3 uM treated with compound for 24 hrs followed by viral infection at MOI of 0.01 PFU/cell measured at 72 hrs post infection by Western blot analysis; type: functional, organism-based; conditions: strain Towne; outline: as §1
[9] = tested on: Human betaherpesvirus 5; assay: Antiviral activity against HCMV Towne infected in human HFF cells assessed as reduction in plaque formation treated with compound following viral infection at MOI of 1 PFU/cell and measured at 10 days post-infection in presence of letermovir by crystal violet staining based assay; type: functional, organism-based; conditions: Human betaherpesvirus 5, strain Towne, 240 h

COc1ccc(Cl)cc1C(=O)Nc1ccc(NC(=O)c2ccco2)cc1
pEC50 [1]: 6.26 | pEC50 [2]: < 5.00 | EC50 [3]: Not Active | Activity [4]: Active | inhibition [5]: inactive | inhibition [6]: inactive | inhibition [7]: Active | inhibition [8]: Active | pEC50 [9]: 6.49
